Assay [1] addresses T1, Adenosine receptor A2b (Homo sapiens, UniProt P29275).
T1 sequence (P29275 whole entry): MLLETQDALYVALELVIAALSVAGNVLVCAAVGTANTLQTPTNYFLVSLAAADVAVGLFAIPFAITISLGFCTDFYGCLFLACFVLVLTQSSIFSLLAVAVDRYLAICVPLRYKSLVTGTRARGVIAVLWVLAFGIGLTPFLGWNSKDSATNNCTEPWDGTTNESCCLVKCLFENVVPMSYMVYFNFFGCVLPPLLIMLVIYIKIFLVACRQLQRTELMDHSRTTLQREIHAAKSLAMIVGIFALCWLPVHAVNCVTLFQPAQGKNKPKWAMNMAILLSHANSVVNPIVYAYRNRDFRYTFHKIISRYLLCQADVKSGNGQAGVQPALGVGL
Nature of the assay: Inverse agonist activity at human adenosine A2B receptor expressed in CHO cells assessed as inhibition of cAMP accumulation measured after 150 mins in presence of [3H]cAMP by scintillation counting method. It is filed as functional, cell-based.

Assay [2] deals with T2, Adenosine receptor A2a (Homo sapiens, UniProt P29274). Nature of the assay: biochemical.
For assay [3], the target named is T3, Adenosine receptor A1 (Homo sapiens, UniProt P30542).
T3 sequence (P30542 whole entry): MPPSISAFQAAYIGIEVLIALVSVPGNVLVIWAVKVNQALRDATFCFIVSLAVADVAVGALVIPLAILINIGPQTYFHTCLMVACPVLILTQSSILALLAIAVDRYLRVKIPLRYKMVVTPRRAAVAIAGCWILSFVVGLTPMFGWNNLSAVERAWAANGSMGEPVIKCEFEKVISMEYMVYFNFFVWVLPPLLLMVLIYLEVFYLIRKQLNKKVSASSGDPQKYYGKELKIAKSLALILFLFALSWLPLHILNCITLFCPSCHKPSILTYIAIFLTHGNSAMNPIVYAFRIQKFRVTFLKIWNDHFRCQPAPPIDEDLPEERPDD
Nature of the assay: Displacement of [3H]DPCPX from human adenosine A1 receptor expressed in CHO cell membranes measured after 90 mins by scintillation counting method. The gist of the method:
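Membranes came from CHO cells stably transfected with hA1 AR. Cells were scraped into ice-cold hypotonic buffer (5 mM Tris HCl, 1 mM EDTA, pH 7.4), homogenized, and spun at 40000g for 30 min at 4 °C. Membranes (50 μg protein/100 μL) were incubated with 1 nM [3H]-DPCPX and varied test concentrations at 25 °C for 90 min in 50 mM Tris HCl, pH 7.4.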

The target in assay [4] is T4, Adenosine receptor A3 (Homo sapiens, UniProt P0DMS8).
T4 sequence (P0DMS8 whole entry): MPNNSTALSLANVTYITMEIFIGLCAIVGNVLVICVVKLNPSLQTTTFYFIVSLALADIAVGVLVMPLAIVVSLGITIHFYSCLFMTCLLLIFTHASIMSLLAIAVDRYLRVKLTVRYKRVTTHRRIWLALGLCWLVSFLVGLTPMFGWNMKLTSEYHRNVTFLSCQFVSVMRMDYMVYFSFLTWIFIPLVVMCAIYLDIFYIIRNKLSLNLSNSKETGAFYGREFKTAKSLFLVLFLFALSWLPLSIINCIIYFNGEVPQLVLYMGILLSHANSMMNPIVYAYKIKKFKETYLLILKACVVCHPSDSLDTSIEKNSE
Put plainly: Displacement of [125I]AB-MECA from human adenosine A3 receptor expressed in CHO cell membranes measured after 120 mins by scintillation counting method.

For assay [5], the species on record is Mus musculus. Put plainly: Analgesic activity in CD-1 mouse assessed as reduction in acetic acid-induced abdominal constrictions preincubated for 15 mins followed by acetic acid challenge measured for 30 mins by writhing test. It is filed as functional. The following applies: for inhibition: Abdomen. In a few lines: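 Mice received acetic acid ip to induce abdominal constrictions; vehicle-treated mice served as controls. Test agents were given over a dose range. ED50 (mg/kg) was derived from the dose–response curve, and dose dependence was analysed by one-way ANOVA.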

Assay [6] has as its target T5, Adenosine receptor A3 (Homo sapiens) (UniProt P0DMS8).
T5 sequence (whole entry): T4 sequence (P0DMS8 whole entry)
Put plainly: Inverse agonist activity at human adenosine A3 receptor expressed in CHO cells assessed as inhibition of cAMP accumulation at 10 uM measured after 150 mins in presence of [3H]cAMP by scintillation counting method relative to control. It counts as functional, cell-based. In a few lines:
(§1)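 Transfected CHO cells (hA1, hA2B or hA3) were grown adherently in DMEM/F12 with 10% fetal calf serum, penicillin, streptomycin, 2 mM L-glutamine and 0.2 mg/mL G418 at 37 °C in 5% CO2. Test compounds were applied at 10 μM. cAMP is reported as percent of basal level (100%), given as mean ± SEM.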

Assay [7] deals with T6, Adenosine receptor A1 (Homo sapiens) (UniProt P30542).
T6 sequence (whole entry): T3 sequence (P30542 whole entry)
Nature of the assay: Inverse agonist activity at human adenosine A1 receptor expressed in CHO cells assessed as inhibition of cAMP accumulation at 10 uM measured after 150 mins in presence of [3H]cAMP by scintillation counting method relative to control. It is filed as functional, cell-based. The gist of the method: as §1

Assay [8] has as its target T7, Adenosine receptor A2b (Homo sapiens) (UniProt P29275).
T7 sequence (whole entry): T1 sequence (P29275 whole entry)
Nature of the assay: Inverse agonist activity at human adenosine A2B receptor expressed in CHO cells assessed as inhibition of cAMP accumulation at 10 uM measured after 150 mins in presence of [3H]cAMP by scintillation counting method relative to control. It is filed as functional, cell-based. In a few lines: as §1

The species named for assay [9] is Mus musculus. Put plainly: Antinociceptive activity in CD-1 mouse assessed as increase in latency in response to heat stimulus measured for 15 mins by hot water tail immersion test. It counts as functional. Particulars: CD-1, 0.25 h. The gist of the method:
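Test agents were given to mice over a dose range before hot water tail immersion. ED50 (mg/kg) was derived from the dose–response curve, and the minimum effective dose was also noted.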

For assay [10], the target named is T2, Adenosine receptor A2a. Particulars: CHO.
The target of assay [11] is T2, Adenosine receptor A2a. Put plainly: Antagonist activity against human adenosine A2A receptor expressed in CHO cells assessed as inhibition of CGS21680-stimulated cAMP accumulation measured after 150 mins in presence of [3H]cAMP by scintillation counting method. It counts as functional, cell-based.
For assay [12], the target named is T2, Adenosine receptor A2a. Put plainly: Inverse agonist activity at human adenosine A2A receptor expressed in CHO cells assessed as inhibition of cAMP accumulation measured after 150 mins in presence of [3H]cAMP by scintillation counting method. It is filed as functional, cell-based.

T2 sequence (P29274 whole entry): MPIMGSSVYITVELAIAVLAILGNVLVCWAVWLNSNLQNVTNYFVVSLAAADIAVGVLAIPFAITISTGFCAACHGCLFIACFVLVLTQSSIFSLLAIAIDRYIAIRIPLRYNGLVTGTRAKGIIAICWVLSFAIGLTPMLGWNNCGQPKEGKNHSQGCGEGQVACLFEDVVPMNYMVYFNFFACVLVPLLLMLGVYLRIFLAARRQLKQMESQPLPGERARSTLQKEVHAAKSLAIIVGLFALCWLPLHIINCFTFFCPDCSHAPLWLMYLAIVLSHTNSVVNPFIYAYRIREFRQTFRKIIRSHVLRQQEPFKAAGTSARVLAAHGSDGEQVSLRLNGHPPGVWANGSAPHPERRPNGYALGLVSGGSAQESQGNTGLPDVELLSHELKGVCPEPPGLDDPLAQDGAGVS

`Nc1nc(Nc2ccccc2)nc2sc(-c3ccco3)nc12`: the IC50 in assay [1] is 632 nM. In addition, the Ki in [2] turned out to be 782 nM; in assay [3], 645 nM; in assay [4] it was 321 nM.

With `Nc1nc(NCCc2ccc(O)c(O)c2)nc2sc(-c3ccco3)nc12`, in assay [1], the IC50 was 18 nM. In addition, the Ki in assay [2] was 40 nM; in [3], 39 nM; in assay [4], 546 nM.

Take `Nc1nc(NCCc2ccc(O)cc2)nc2nc(-c3ccco3)nn12` [ZM-241385]: the inhibition entry in [5] was “Dose-dependent effect”; in assay [6] it was 101%; in [7], 103%; in assay [8] it was 109%. Also, the ED50 in assay [9] is above 10 mg/kg.

Regarding `COc1ccccc1CNc1nc(N)c2nc(-c3ccco3)sc2n1`, the inhibition entry in [5] is “Dose-dependent effect”; in [6], 91%; in assay [7], 106%; in assay [8], 94%. In addition, in assay [10], the KiH is 5.23 nM. In addition, the minimal effective dose in assay [9] (read-out: MED) was determined as 0.01 mg/kg.

`COc1cccc(CCNc2nc(N)c3nc(-c4ccco4)sc3n2)c1`: the IC50 in assay [1] stood at 47 nM. The values for the Ki in [2], in assay [3] and in assay [4] were 17 nM, 0.92 nM and 287 nM, respectively.

Regarding `Nc1nc(NCCc2ccccc2)nc2sc(-c3ccco3)nc12`, the IC50 came to 389 nM in [1], 16 nM in [11] and 35 nM in assay [12]. Moreover, the inhibition constant (Ki) came to 30 nM in assay [2], 24 nM in assay [3] and 217 nM in [4]. The inhibition was found to be 94% in assay [6], 105% in assay [7] and 102% in [8].

Consider `COc1cccc(CNc2nc(N)c3nc(-c4ccco4)sc3n2)c1`, for which the inhibition result was “Dose-dependent effect” in assay [5], 106% in assay [6], 104% in assay [7] and 99% in assay [8]. The ED50 amounted to 0.158 mg/kg in assay [5] (CD-1, Abdomen) and 0.926 mg/kg in [9]. In assay [10], this compound returned a KiH of 6.71 nM.

As for `COc1ccc(CCNc2nc(N)c3nc(-c4ccco4)sc3n2)cc1OC`, the IC50 in assay [1] turned out to be 95 nM. Also, the Ki in assay [2] worked out at 91 nM; in assay [3] it was 221 nM; in [4], 824 nM.

In the case of `COc1ccc(CNc2nc(N)c3nc(-c4ccco4)sc3n2)cc1`, the inhibition in assay [6] stood at 104%; in assay [7] it was 100%; in [8], 97%.

On to `CN1CC[C@]23c4c5ccc(O)c4O[C@H]2[C@@H](O)C=C[C@H]3[C@H]1C5` [MORPHINE], for which the inhibition entry in [5] was “Dose-dependent effect”. Moreover, in [9], the ED50 is 1.14 mg/kg.

`Nc1nc(NCc2ccccc2)nc2sc(-c3ccco3)nc12`: the IC50 was determined as 32 nM in assay [1], 18 nM in assay [11] and 29 nM in assay [12]. In addition, the Ki in assay [2] came out at 22 nM; in assay [3] it was 45 nM; in assay [4] it was 37 nM. Also, the results for the inhibition in assay [6], in assay [7] and in [8] were 102%, 101% and 95%, respectively.

Take `Nc1nc(NCCc2ccc(O)cc2)nc2sc(-c3ccco3)nc12`: the IC50 in [1] is 482 nM; in [11], 21 nM; in assay [12] it was 25 nM. Further, the Ki in [2] amounted to 18 nM; in assay [3], 37 nM; in assay [4], 1880 nM. The values for the inhibition in assay [6], in assay [7] and in assay [8] were 101%, 102% and 92%, respectively.

In the case of `Nc1nc(NCc2cccc(O)c2)nc2sc(-c3ccco3)nc12`, the inhibition in assay [6] is 98%; in assay [7], 96%; in assay [8], 95%.

As to `COc1ccc(CCNc2nc(N)c3nc(-c4ccco4)sc3n2)cc1`, the IC50 in assay [1] worked out at 553 nM; in assay [11] it was 31 nM; in assay [12] it was 42 nM. Further, the results for the Ki in assay [2], in [3] and in assay [4] were 32 nM, 61 nM and 2650 nM, respectively. The inhibition was 105% in assay [6], 93% in [7] and 103% in [8].

On to `Nc1nc(NCCCc2ccccc2)nc2sc(-c3ccco3)nc12`, for which the IC50 in assay [1] turned out to be 1770 nM. For the same compound, the Ki in assay [2] came out at 58 nM; in [3], 49 nM; in [4], 1140 nM.

Turning to `Nc1nc(NCCc2cccc(O)c2)nc2sc(-c3ccco3)nc12`, the IC50 in assay [1] was found to be 25 nM. Further, the values for the Ki in assay [2], in assay [3] and in assay [4] were 16 nM, 0.23 nM and 76 nM, respectively.
